# Bioassay records: PubChem BioAssay, several laboratories
# XiGFP reactiv = reactivates the inactive X chromosome in mouse fibroblasts; XiGFP mouse fibroblasts, % GFP-positive cells imaging, 3 d; cells co-treated with 5-aza-dC sensitizer; scaled so ellipticine positive control = 100%; activation, % at 7.58 µM; 0.055% of 360,000 active; AID 743238;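 active means mean normalized replicate activation at least 10% and every replicate at or above 10%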;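 further: 0% = median of on-plate neutral control wells and 100% = ellipticine 6 µM median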
#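 Assay system – SV40-immortalized XiGFP fibroblast cells, line 68-5-11 · Buffer or medium – DMEM supplemented with 5-aza-dC as sensitizing agent · Dosing – one concentration, pinned · Benchmarks – positive control ellipticine, 6 µM final · Times – 3 days compound exposure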
# Rin1-Abl PPI inh = inhibitors of human Rin1-Abl protein interaction | TR-FRET Rin1/Abl binding, biochemical | inhibition, % at 7.35 µM | 0.4% of 360,000 active; in the data active means inhibition above about 5%, passing the limit was not always enough
# ABHD5 PLIN5 PPI = inhibitors of human ABHD5-perilipin-5 interaction. Split G. princeps luciferase complementation, luminescence, 4 h. inhibition, % at 4 µM. 0.78% of 360,000 active. AID 602281;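 active means inhibition above the mean inhibition across every tested compound plus 3 SD, cut at about 22% in these data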;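 further: 0% = DMSO only wells and the 100% control is not disclosed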
# Target sequence (Q00G26 whole entry, looked up): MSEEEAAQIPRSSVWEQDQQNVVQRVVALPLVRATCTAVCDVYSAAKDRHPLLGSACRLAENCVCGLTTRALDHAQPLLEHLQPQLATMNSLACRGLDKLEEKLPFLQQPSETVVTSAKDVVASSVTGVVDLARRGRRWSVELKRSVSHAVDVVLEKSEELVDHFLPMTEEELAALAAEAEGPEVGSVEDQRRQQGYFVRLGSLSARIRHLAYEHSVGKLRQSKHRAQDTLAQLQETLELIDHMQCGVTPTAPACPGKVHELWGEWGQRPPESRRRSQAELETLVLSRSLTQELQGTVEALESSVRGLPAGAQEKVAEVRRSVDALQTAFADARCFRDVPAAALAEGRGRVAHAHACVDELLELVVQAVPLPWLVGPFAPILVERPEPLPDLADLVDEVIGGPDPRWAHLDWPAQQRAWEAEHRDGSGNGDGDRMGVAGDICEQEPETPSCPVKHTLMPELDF
# Target sequence (Q8WTS1 whole entry, looked up): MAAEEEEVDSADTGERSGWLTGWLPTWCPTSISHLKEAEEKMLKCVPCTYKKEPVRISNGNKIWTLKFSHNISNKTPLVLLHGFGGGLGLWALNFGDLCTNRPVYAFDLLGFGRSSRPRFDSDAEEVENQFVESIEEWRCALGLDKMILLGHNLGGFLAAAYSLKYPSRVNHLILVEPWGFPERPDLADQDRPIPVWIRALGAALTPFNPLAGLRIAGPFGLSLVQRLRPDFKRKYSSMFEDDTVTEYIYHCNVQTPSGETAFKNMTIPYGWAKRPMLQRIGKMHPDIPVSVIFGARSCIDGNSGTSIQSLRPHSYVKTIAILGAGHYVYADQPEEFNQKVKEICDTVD
# Rpn11 inh = Rpn11 (human) deubiquitinase inhibition; O00487; inhibition, % at 20 µM; human 26S proteasome, Ub4-pepOG fluorescence polarization; 20S core pre-blocked with epoxomicin; AID 588493; 0.59% of 360,000 active;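 active means inhibition at 20 µM, scaled to each plate's controls, above about 33%, limit read from the data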
# NadD inh = NadD (S. aureus) enzyme inhibition. purified NadD enzyme, colorimetric absorbance read-out. inhibition, % at 20 µM. 0.78% of 360,000 active; in the data active means inhibition above about 26%
# Rin1 Abl conf = confirmation of inhibitors of human Rin1-Abl interaction. inhibition, % at 7.35 µM. TR-FRET Rin1-Abl binding, purified proteins. 49% of 1,300 active. shares compounds with Rin1-Abl PPI inh
# GFP quench = quenches GFP fluorescence, counter-screen for Rin1-Abl inhibitors; 8.5% of 1,300 active; inhibition, % at 6.75 µM; shares compounds with Rin1-Abl PPI inh; inhibitors/quenchers counterscreen; AID 602125;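 further: ABL1-eGFP fusion protein alone without its partner RIN1-SBP; 0% = protein with vehicle and 100% = wells lacking protein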
# GFP quench dose = quenches GFP in dose response, Rin1-Abl counter-screen; shares compounds with Rin1-Abl PPI inh; GFP fluorescence interference/quenching counterscreen; IC50, µM; 230 tested, under 10 active; AID 602182; call rule not given here;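 further: ABL1-eGFP fusion protein alone without its RIN1 binding partner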
# The depositor's hits bear a star; . = no result shown. In the library only some 1.9% were active in any assay of this set; here they are far more common. Unless noted, no stated cut-off is given here; in the data, active means inhibition above about 6.5%; inactive means the rest.
SMILES,XiGFP reactiv,Rin1-Abl PPI inh,ABHD5 PLIN5 PPI,Rpn11 inh,NadD inh,Rin1 Abl conf,GFP quench,others
CCCc1c(O)nc(SCCN(CC)CC)[nH]c1=O,.,7.6*,-3,3,-2,-2,0,
CCC(=O)N1CC2(CCN(Cc3ccc(Cl)cc3)CC2)c2c([nH]c3cc(OC)ccc23)[C@H]1CO,0,.,.,.,.,.,.,
COc1ccc(C2c3c4c(n(C)c3CCN2C)CCN(C)C4c2ccc(OC)cc2)cc1 (stereo not drawn),.,6.5*,9,-4,-1,0,-2,
NC(=O)c1nsc(C(=O)N(c2ccc3c(c2)OCCO3)C(C(=O)NCC2CCCO2)c2ccc(F)cc2)c1N (stereo not drawn),0,11*,4,0,3,11*,-1,
C[C@H](CO)N1C[C@H](C)[C@H](CN(C)Cc2ccc(C(=O)O)cc2)OCCCC[C@H](C)Oc2ccc(NC(=O)NC3CCCCC3)cc2C1=O,0,.,.,.,.,.,.,
CN(C)CCCNC(=O)[C@@H]1[C@@H](CO)[C@@H]2Cn3c(ccc(-c4ccncc4)c3=O)[C@H]1N2C(=O)C1CC1,0,.,.,.,.,.,.,
Cc1nnc(SCCOc2ccccc2)s1,0,11*,-4,4,-3,7.9*,1,
COc1ccc(CNC(=O)COC(=O)CCCOc2ccc(Cl)cc2Cl)cc1OC,0,10*,-2,-6,-4,-1,1,
CCc1nnc(NS(=O)(=O)c2ccc(NC(=O)c3ccccc3)cc2)s1,0,-2,0,-3,1,.,.,
CC[C@]12c3[nH]c4ccc(OC)cc4c3CCN1C(=O)C(CC(=O)NCc1cccc(C(F)(F)F)c1)C[C@@H]2C(=O)N1CCN(C(=O)c2ccco2)CC1 (stereo partly drawn),0,18*,9,2,4,21*,-2,GFP quench dose=>68
Cc1nn(-c2ccccc2)c(C)c1C(=O)OCC(=O)N(C)c1ccccc1,0,9.0*,4,-1,0,2,-1,
Cc1cccc(-c2ccc([C@H]3[C@@H](CO)N4C(=O)CN(C(=O)Cc5ccccn5)C[C@@H]34)cc2)c1,0,.,.,.,.,.,.,
COCC(=O)Nc1ccc2c(c1)C(=O)N(C)[C@H]1CC[C@H](CC(=O)OC)O[C@@H]1CO2,0,.,.,.,.,.,.,
COc1ccc2c3c(n(C)c2c1)[C@@H](CO)N(CC1CCOCC1)CC31CN(CC2CCOCC2)C1,0,.,.,.,.,.,.,
O=C(NCC[C@@H]1CC[C@H](NS(=O)(=O)Cc2ccccc2)[C@@H](CO)O1)C1CCCC1,0,.,.,.,.,.,.,
CCOc1ccc(-c2nnc(N3CCOCC3)c3ccccc23)cc1,0,12*,-1,1,3,6.7*,-1,
CC(C)c1nc2oc3c(NCCO)ncnc3c2c2c1COC(C)(C)C2,0,7.7*,3,-3,-6,7.7*,1,
O=c1c2ccccc2ncn1-c1ccc(Cl)cc1,0,0,-5,-6,-1,.,.,
CC(=O)OC[C@H]1O[C@@H](n2ccc(=O)[nH]c2=S)C(OC(C)=O)C1OC(C)=O (stereo partly drawn),.,12*,4,-6,5,9.3*,0,
CCN(CC)C(=O)CSc1nc(Cc2ccccc2)nc2ccccc12,0,24*,-3,-5,8,21*,-1,GFP quench dose=>67
CC(C)(C)NC(=O)C(c1cc2ccccc2o1)n1c(-c2ccc(-c3ccccc3)cc2)nc2ccccc21 (stereo not drawn),0,.,2,.,.,.,.,
Fc1cccc(Cl)c1CNCCCSc1ncccn1,0,6.9*,3,-7,-9,-1,0,
Cc1ccc(S(=O)(=O)N2CCCCC2)cc1NC(=O)Cn1cnnn1,0,2,2,0,-5,.,.,
CC(=O)Nc1cc2c(nc1C)nc(C)n2Cc1ccc(Br)cc1,.,18*,-4,1,2,22*,-4,GFP quench dose=>68
CCc1cccc(NC(=O)CCCCCC2NC(=O)NC2C)c1 (stereo not drawn),0,97*,0,-4,2,100*,1,GFP quench dose=>68
O=C(COc1ccc(Cl)cc1Cl)NN1C(=O)C2C3C=CC([C@@H]2C1=O)C31CC1 (stereo partly drawn),0,1,-1,2,-2,.,.,
CO[C@@H]1CN(C)C(=O)c2ccc(NC(C)=O)cc2OC[C@@H](C)N(S(=O)(=O)c2cn(C)cn2)C[C@@H]1C,0,.,.,.,.,.,.,
